Test results reported in ChEMBL document CHEMBL1136953, “Design, synthesis, and evaluation of N-acyl modified sialic acids as inhibitors of adenoviruses causing epidemic keratoconjunctivitis” (J Med Chem, 2009).
Active and inactive are the calls of the source. The calls are words filed in the database; no cut-off is given here.

Experiments:
[1] = test system: Human adenovirus D37; test: Antiviral activity against Human adenovirus type 37 virions assessed as inhibition of viral infection in human corneal epithelial cells preincubated for 1 hr; type: functional, organism-based; conditions: Cornea, Epithelial cell
Summary of the method: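 Unlabeled Ad37 virions preincubated with a dilution series of ligand, then incubated with HCE cells. Unbound virions washed off; cell-associated virions allowed to infect. Infected cells stained with rabbit polyclonal anti-Ad37 serum and FITC-conjugated swine anti-rabbit IgG, then counted as fluorescent focus units under an immunofluorescence microscope. Duplicates within one experiment; experiment repeated twice.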

[2] = test system: Human adenovirus D37; test: Inhibition of [35S]labeled Human adenovirus type 37 virions binding to human corneal epithelial cells by liquid scintillation counting; type: functional, organism-based; conditions: Cornea, Epithelial cell
Summary of the method: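 ³⁵S-labeled Ad37 virions preincubated with ligand before being added to HCE cells. After incubation, unbound virions washed away and cell-associated radioactivity measured. Each run used a duplicate dilution series (2, 4, 8 and 16 mM), averaged from duplicates. Experiment repeated three times; large variation allowed only a rough activity estimate.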

| Structure (SMILES) | Activity [1] | Activity [2] |
| --- | --- | --- |
| CC(=O)N[C@H]1[C@H]([C@@H](O)[C@@H](O)CO)O[C@@](O)(C(=O)O)C[C@@H]1O | Dose-dependent effect | Active |
| CO[C@@]1(C(=O)O)C[C@H](O)[C@@H](NC(=O)c2ccccc2)[C@H]([C@H](O)[C@H](O)CO)O1 | inactive | Active |
| CCC(=O)N[C@H]1[C@H]([C@H](O)[C@H](O)CO)O[C@](OC)(C(=O)O)C[C@@H]1O | Dose-dependent effect | Active |
| O=C(CO)N[C@H]1[C@H]([C@H](O)[C@H](O)CO)O[C@](O)(C(=O)O)C[C@@H]1O | – | inactive |
| CCCCC(=O)N[C@H]1[C@H]([C@H](O)[C@H](O)CO)O[C@](OC)(C(=O)O)C[C@@H]1O | – | inactive |
| CNC(=O)N[C@H]1[C@H]([C@H](O)[C@H](O)CO)O[C@](OC)(C(=O)O)C[C@@H]1O | – | inactive |
| CO[C@@]1(C(=O)O)C[C@H](O)[C@@H](NC(=O)C(C)C)[C@H]([C@H](O)[C@H](O)CO)O1 | inactive | inactive |
| CCCC(=O)N[C@H]1[C@H]([C@H](O)[C@H](O)CO)O[C@](OC)(C(=O)O)C[C@@H]1O | inactive | inactive |
| CO[C@@]1(C(=O)O)C[C@H](O)[C@@H](NC(=O)OC(C)(C)C)[C@H]([C@H](O)[C@H](O)CO)O1 | – | inactive |
| COC(=O)N[C@H]1[C@H]([C@H](O)[C@H](O)CO)O[C@](OC)(C(=O)O)C[C@@H]1O | Dose-dependent effect | Active |
